We go through four compounds from article PMC3107735 (Biochemistry, 2011).

Where “and” joins values, the source holds several entries; their conditions need not be identical. Identical values can stand only once.

In series [1] the target is PPACK-thrombin (Bos taurus, UniProt P00735). Description: ITC, ligand titrated into PPACK-thrombin. The series is classed as binding, bovine. The conditions noted are these: ppack-thrombin in cell, 25°C; for Ka / N (stoichiometry of binding) / ΔH: pH 7.4; for -TΔS: computed from ΔG-ΔH; for ΔG: obtained from KA. The method, boiled down:
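Bovine α-thrombin treated with PPACK (1.1 μmol per 1 mL fraction, 3 h shaking, room temperature), re-purified by size exclusion the same day, and held at 6.5 μM in the cell (BCA). Buffer was 50 mM Bis-tris propane pH 7.4, 150 mM NaCl, 2.5 mM CaCl2. Degassed ligand at 65-70 μM was injected at 25°C with a 180 s initial delay. Heats were integrated and corrected for dilution; ΔG came from Ka and -TΔS from ΔG-ΔH.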
For orientation: ITC needs no label: the signal is the heat of the interaction.

Series [2] addresses T1, thrombin (Bos taurus, UniProt P00735). Description: Isothermal titration calorimetry. The series is classed as binding, bovine. The note with it: for N (stoichiometry of binding) / ΔH / -TΔS / ΔG / Ka: thrombin in cell, 25°C; for N (stoichiometry of binding) / ΔH / Ka: pH 7.4; for -TΔS: computed from ΔG-ΔH; for ΔG: obtained from KA.
For series [3], the target named is T1, thrombin. Description: Differential scanning calorimetry. Set-up: species or system bovine. The note with it: DSC; 25 μM thrombin; thrombin alone 56.9°C or 57.9°C (Figure 6 legend). For orientation: Differential scanning calorimetry records heat flow against a reference as temperature is scanned.
Series [4] concerns the target aptamer-thrombin complex (Bos taurus, UniProt P00735). Description: ITC, ligand titrated into pre-formed aptamer-thrombin complex. The series is classed as binding, bovine. The conditions noted are these: apt-thrombin in cell, 25°C; for Ka / N (stoichiometry of binding) / ΔH: pH 7.4; for -TΔS: computed from ΔG-ΔH; for ΔG: obtained from KA.
Series [5] concerns the target TM45-thrombin (Bos taurus, UniProt P00735). Briefly: ITC, ligand titrated into TMEGF45-thrombin complex. The series is classed as binding, bovine. The conditions noted are these: TM45-thrombin in cell, 25°C; for Ka / N (stoichiometry of binding) / ΔH: pH 7.4; for -TΔS: computed from ΔG-ΔH; for ΔG: obtained from KA.
Series [6] concerns the target T1, thrombin. The note with it: DSC; increases from 57°C for thrombin; cited from earlier work.

As for GGTTGGTGTGGTTGG [aptamer], in series [1] (with 2.5 mM calcium), the Ka is 1.4 ± 0.6 ×10^7 M^-1, the “N (stoichiometry of binding)” value came out at 0.9 ± 0.1, the ΔH is given as -21.0 ± 0.3 kcal/mol and the “-TΔS” value stood at 11.3 ± 0.004 kcal/mol. Besides, the ΔG in series [1] (with 2.5 mM calcium) was -9.7 ± 0.3 kcal/mol. In addition, in series [1] (without calcium), the Ka is listed as 0.8 ± 0.1 ×10^7 M^-1, the “N (stoichiometry of binding)” value came out at 0.98 ± 0.02, the ΔH was -17.7 ± 1.1 kcal/mol and the “-TΔS” value is reported as 8.3 ± 1.2 kcal/mol. In addition, in series [1] (without calcium), the ΔG is -9.4 ± 0.8 kcal/mol. Besides, in series [2] (with 2.5 mM calcium), the “N (stoichiometry of binding)” value is 0.87 ± 0.04, the ΔH is given as -22.4 ± 0.1 kcal/mol, the “-TΔS” value is 12.6 ± 1.0 kcal/mol and the ΔG was -9.8 ± 0.1 kcal/mol. Moreover, in series [2] (without calcium), the Ka was 0.9 ± 0.2 ×10^7 M^-1, the “N (stoichiometry of binding)” value was found to be 0.96 ± 0.1, the ΔH is -20.2 ± 0.8 kcal/mol and the “-TΔS” value amounted to 10.5 ± 0.9 kcal/mol. Besides, in series [2] (without calcium), the ΔG is on record as -9.7 ± 0.2 kcal/mol. The ΔH in series [2] (without calcium, listed as DNA aptamer) is on record as -20.2 kcal/mol. In series [3], the “melting (denaturation) temperature of thrombin with ligand bound at exosite 1” value was 57.9 °C and 58.7 °C.
Regarding `CCC1CCN(C(=O)[C@H](CCCNC(=N)N)NS(=O)(=O)c2cccc3c(N(C)C)cccc23)CC1` [DAPA, dansyl-L-arginine-(3-ethyl-1,5-pantanediyl) amide], the Ka in series [4] (with 2.5 mM calcium) was 5.6 ± 2.1 ×10^7 M^-1; in series [4] (without calcium), 5.8 ± 0.37 ×10^7 M^-1; in series [5] (with 2.5 mM calcium) it was 5.9 ± 2.2 ×10^7 M^-1; in series [5] (without calcium), 5.0 ± 1.8 ×10^7 M^-1; in series [2] (with 2.5 mM calcium), 4.5 ± 0.5 ×10^7 M^-1; in series [2] (without calcium), 4.5 ± 2.5 ^1 ×10^7 M^-1. Further, the “N (stoichiometry of binding)” value turned out to be 1.06 ± 0.08 in series [4] (with 2.5 mM calcium); 1.11 ± 0.1 in series [4] (without calcium); 1.00 ± 0.06 in series [5] (with 2.5 mM calcium); 0.86 ± 0.02 in series [5] (without calcium); 0.9 ± 0.1 in series [2] (with 2.5 mM calcium); 0.9 ± 0.1 in series [2] (without calcium). The ΔH is listed as -4.8 ± 0.2 kcal/mol in series [4] (with 2.5 mM calcium); -4.2 ± 0.3 kcal/mol in series [4] (without calcium); -5.0 ± 0.1 kcal/mol in series [5] (with 2.5 mM calcium); -4.5 ± 0.2 kcal/mol in series [5] (without calcium); -6.2 ± 0.04 kcal/mol in series [2] (with 2.5 mM calcium). Also, the “-TΔS” value is on record as -5.7 ± 0.4 kcal/mol in series [4] (with 2.5 mM calcium); -6.4 ± 0.7 kcal/mol in series [4] (without calcium); -5.5 ± 0.2 kcal/mol in series [5] (with 2.5 mM calcium); -6.0 ± 0.4 kcal/mol in series [5] (without calcium); -4.2 ± 0.1 kcal/mol in series [2] (with 2.5 mM calcium); -4.4 ± 0.6 kcal/mol in series [2] (without calcium). In addition, the ΔG in series [4] (with 2.5 mM calcium) is -10.5 ± 0.3 kcal/mol; in series [4] (without calcium), -10.6 ± 0.4 kcal/mol; in series [5] (with 2.5 mM calcium), -10.5 ± 0.2 kcal/mol; in series [5] (without calcium), -10.5 ± 0.2 kcal/mol; in series [2] (with 2.5 mM calcium), -10.4 ± 0.1 kcal/mol; in series [2] (without calcium), -10.3 ± 0.4 kcal/mol.
In the case of calcium, the “change in heat upon addition to thrombin in the cell (ITC)” value in series [2] (calcium added to thrombin in the cell) is listed as “no measurable direct binding”.
As for `NC(N)=NCCC[C@H](NC(=O)[C@@H]1CCCN1C(=O)[C@H](N)Cc1ccccc1)C(=O)CCl` [PPACK, DPhe-Pro-Arg-chloromethyl ketone], the “Tm of thrombin with ligand bound at the active site” value in series [6] is 70 °C.
